Experimental data from ChEMBL document CHEMBL3526062, “Role of human UDP-glucuronosyltransferases in the biotransformation of the triazoloacridinone and imidazoacridinone antitumor agents C-1305 and C-1311: highly selective substrates for UGT1A10” (Drug Metab Dispos, 2012).
pKi: −log10 of the molar value.

Columns and labels:
[1] = Drug metabolism in human colon microsomes assessed as glucuronidation activity at 0.1 mM for 60 mins in presence of 3 mM UDP-GlcUA; type: ADME, microsome; conditions: 1 h, 100 µM
In short: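 Microsomes from single donors (20 μg protein) incubated with 0.1 mM substrate and 3 mM UDP-GlcUA for 60 min at 37°C in Tris-HCl pH 7.4 buffer with 5 mM MgCl2, 5 mM saccharolactone and 2% DMSO. Glucuronide measured by HPLC; donor data summarized as box-and-whisker plots.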

[2] = Drug metabolism in human intestinal microsomes assessed as glucuronidation per mg of protein after 60 mins by Michaelis-Menten equation in presence of 3 mM UDP-GlcUA; type: ADME, Intestine, Microsome; conditions: 1 h
In short: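 Recombinant UGT membrane protein (5 μg; His-tagged UGT1A levels normalized by anti-His Western blot) or single-donor microsomes (20 μg) incubated with substrate 5–1000 μM and 3 mM UDP-GlcUA in […] pH 7.4, 5 mM MgCl2, 5 mM saccharolactone, 2% DMSO, 60 min, 37°C. Ethanol stop, centrifuged, HPLC-UV. Initial velocities fitted to Michaelis-Menten, Hill or substrate-inhibition models; three determinations.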

[3] = target: T1, UDP-glucuronosyltransferase 1A9 (Homo sapiens, UniProt O60656); assay: Inhibition of human recombinant UGT1A9 activity expressed in baculovirus-infected Sf9 cells; type: ADME
T1 sequence (O60656 whole entry): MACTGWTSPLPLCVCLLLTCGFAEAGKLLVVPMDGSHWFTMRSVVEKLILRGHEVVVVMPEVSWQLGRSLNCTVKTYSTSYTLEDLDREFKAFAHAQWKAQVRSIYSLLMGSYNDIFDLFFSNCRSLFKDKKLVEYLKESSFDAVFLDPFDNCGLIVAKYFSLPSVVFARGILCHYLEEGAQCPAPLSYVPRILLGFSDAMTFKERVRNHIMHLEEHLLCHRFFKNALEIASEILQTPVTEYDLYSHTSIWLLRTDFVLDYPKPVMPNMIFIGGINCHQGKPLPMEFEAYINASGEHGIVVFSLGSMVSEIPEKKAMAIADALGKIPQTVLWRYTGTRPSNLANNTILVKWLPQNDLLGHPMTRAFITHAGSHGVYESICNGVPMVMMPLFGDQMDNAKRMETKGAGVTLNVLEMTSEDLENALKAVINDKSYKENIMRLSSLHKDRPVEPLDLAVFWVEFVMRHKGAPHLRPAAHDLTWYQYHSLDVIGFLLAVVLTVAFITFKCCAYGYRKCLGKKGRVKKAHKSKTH

[4] = target: T2, UDP-glucuronosyltransferase 1A7 (Homo sapiens, UniProt Q9HAW7); assay: Drug metabolism assessed as human recombinant UGT1A7-mediated compound formation treated with C-1305 for 60 mins by ESI-MS/UV-vis spectroscopy in presence of 3 mM UDP-GlcUA; type: ADME; conditions: recombinant enzyme, 1 h
T2 sequence (Q9HAW7 whole entry): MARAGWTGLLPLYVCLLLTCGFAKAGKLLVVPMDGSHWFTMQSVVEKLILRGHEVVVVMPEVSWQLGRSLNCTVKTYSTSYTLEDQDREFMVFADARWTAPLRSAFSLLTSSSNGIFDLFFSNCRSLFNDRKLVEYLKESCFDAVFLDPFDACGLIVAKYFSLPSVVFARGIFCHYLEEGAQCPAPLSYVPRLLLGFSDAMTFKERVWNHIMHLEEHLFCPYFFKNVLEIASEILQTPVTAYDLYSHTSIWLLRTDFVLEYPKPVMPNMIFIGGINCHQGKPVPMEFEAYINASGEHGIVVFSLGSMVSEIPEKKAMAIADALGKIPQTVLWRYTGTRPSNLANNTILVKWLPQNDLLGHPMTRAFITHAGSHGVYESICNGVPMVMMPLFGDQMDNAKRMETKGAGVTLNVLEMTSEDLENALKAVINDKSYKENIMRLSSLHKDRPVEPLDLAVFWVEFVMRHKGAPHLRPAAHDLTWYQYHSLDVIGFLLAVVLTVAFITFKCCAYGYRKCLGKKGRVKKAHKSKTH
In short: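 His-tagged recombinant human UGT expressed in baculovirus-infected insect cells, levels normalized by anti-His Western blot; 5 μg membrane protein incubated 60 min at 37°C in […] pH 7.4, 5 mM MgCl2, 5 mM saccharolactone, 2% DMSO, substrate 100 or 200 μM; started with UDP-GlcUA; ethanol stop, centrifuged; supernatant by reversed-phase HPLC-UV/ESI-MS; glucuronide confirmed by β-glucuronidase hydrolysis; triplicate.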

[5] = target: T3, UDP-glucuronosyltransferase 1A1 (Homo sapiens, UniProt P22309); assay: Activity of human recombinant UGT1A1 expressed in baculovirus-infected Sf9 cells assessed as glucuronidation activity per mg of protein at 100 to 200 uM after 60 mins in presence of 3 mM UDP-GlcUA; type: ADME; conditions: sf9, 1 h
T3 sequence (P22309 whole entry): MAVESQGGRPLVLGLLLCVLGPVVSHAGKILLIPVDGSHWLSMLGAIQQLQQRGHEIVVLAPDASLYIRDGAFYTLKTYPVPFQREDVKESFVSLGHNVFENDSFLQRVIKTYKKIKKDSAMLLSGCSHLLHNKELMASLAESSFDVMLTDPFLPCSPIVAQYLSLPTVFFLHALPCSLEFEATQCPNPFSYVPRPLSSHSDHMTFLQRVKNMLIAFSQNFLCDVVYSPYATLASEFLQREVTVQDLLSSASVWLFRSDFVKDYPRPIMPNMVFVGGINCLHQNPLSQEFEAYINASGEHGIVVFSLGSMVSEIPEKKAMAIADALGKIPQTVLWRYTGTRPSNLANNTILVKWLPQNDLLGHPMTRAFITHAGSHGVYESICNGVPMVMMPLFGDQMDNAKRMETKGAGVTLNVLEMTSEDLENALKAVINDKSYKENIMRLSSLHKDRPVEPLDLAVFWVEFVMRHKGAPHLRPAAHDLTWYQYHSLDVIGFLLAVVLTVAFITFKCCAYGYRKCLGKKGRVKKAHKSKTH
In short: (§1)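 Screening: 5 μg recombinant UGT protein (His-tag levels normalized) in Tris-HCl pH 7.4, 5 mM MgCl2, 5 mM saccharolactone, 2% DMSO to permeabilize membranes. Substrate at 100 or 200 μM, added in water. Started with 3 mM UDP-GlcUA, 60 min at 37°C, stopped with ethanol, then centrifuged. Glucuronide quantified by reversed-phase C18 HPLC against the substrate response; triplicates.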

[6] = target: T2, UDP-glucuronosyltransferase 1A7; assay: Activity of human recombinant UGT1A7 expressed in baculovirus-infected Sf9 cells assessed as glucuronidation activity per mg of protein at 100 to 200 uM after 60 mins in presence of 3 mM UDP-GlcUA; type: ADME; conditions: sf9, 1 h; in short: as §1
[7] = Drug metabolism in human intestinal microsomes assessed as metabolite formation treated with C-1311 for 60 mins by ESI-MS/UV-vis spectroscopy in presence of 3 mM UDP-GlcUA; type: ADME, Intestine, Microsome; conditions: 1 h
In short: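 Protein (5 μg UGT1A10 or microsomal) incubated with 0.2 mM substrate and 3 mM UDP-GlcUA, 60 min. HPLC on C18 at 25°C with a 15–80% methanol gradient in 0.05 M ammonium formate pH 3.4 at 1 ml/min. ESI positive-ion MS and UV/Vis spectra taken from the peaks. Glucuronide confirmed by 60 min further treatment with 1000 U E. coli β-glucuronidase.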

In the case of `CN(C)CCCNc1ccc2nnn3c4ccc(O)cc4c(=O)c1c23`, the Drug metabolism [1] was “metabolite_detected”, the Vmax [2] was 0.413 nmol/min/mg and the pKi [3] was 2.78. For the same compound, the Drug metabolism [4] was “metabolite_detected”, the Drug metabolism [5] was less than 0.1 nmol/min/mg and the Drug metabolism [6] was 0.2 nmol/min/mg.
For `CCN(CC)CCNc1ccc2ncn3c4ccc(O)cc4c(=O)c1c23` [C-1311], the Drug metabolism [1] was “metabolite_detected”, the Vmax [2] was 0.823 nmol/min/mg and the Drug metabolism [7] was “metabolite_detected”. It also gave a pKi [3] of 3.02, a Drug metabolism [5] of less than 0.1 nmol/min/mg and a Drug metabolism [6] of 0.2 nmol/min/mg.
